Key:
MDA-MB-435 = experiment: Growth inhibition of human MDA-MB-435 cells at 10 uM after 48 hrs; assay type: functional; conditions: MDA-MB-435, 48 h, read-out: GI
Procedure, shortened: (§1)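 Single-dose primary screen in the NCI 60 human tumour cell line panel, run at the NCI facility. The panel covers nine subpanels: leukaemia, non-small cell lung, colon, CNS, melanoma, ovarian, renal, prostate and breast. Read-out was percent growth of treated cells, shown as a mean graph and reported as percent growth inhibition.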

SW-620 = experiment: Growth inhibition of human SW620 cells at 10 uM after 48 hrs; assay type: functional; conditions: SW-620, 48 h, read-out: GI
Procedure, shortened: (§2)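 NCI 60-cell-line disease-oriented human tumor panel, single-dose primary screen at 10 µM. Data given as mean-graph percent growth of treated cells, reported as percent growth inhibition (GI %).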

KM12 = experiment: Growth inhibition of human KM12 cells at 10 uM after 48 hrs; assay type: functional; conditions: KM12, 48 h, read-out: GI; procedure, shortened: as §1
HCT-15 = experiment: Growth inhibition of human HCT15 cells at 10 uM after 48 hrs; assay type: functional; conditions: HCT-15, 48 h, read-out: GI; procedure, shortened: as §1
HT-29 = experiment: Growth inhibition of human HT-29 cells at 10 uM after 48 hrs; assay type: functional; conditions: HT-29, 48 h, read-out: GI; procedure, shortened: as §1
HCT-116 = experiment: Growth inhibition of human HCT116 cells at 10 uM after 48 hrs; assay type: functional; conditions: HCT-116, 48 h, read-out: GI; procedure, shortened: as §1
COLO 205 = experiment: Growth inhibition of human COLO205 cells at 10 uM after 48 hrs; assay type: functional; conditions: COLO 205, 48 h, read-out: GI; procedure, shortened: as §1
[1] = Growth inhibition of human HCC2998 cells at 10 uM after 48 hrs; assay type: functional; conditions: HCC 2998, 48 h, read-out: GI; procedure, shortened: as §1
NCI-H522 = experiment: Growth inhibition of human NCI-H522 cells at 10 uM after 48 hrs; assay type: functional; conditions: NCI-H522, 48 h, read-out: GI; procedure, shortened: as §1
NCI-H460 = experiment: Growth inhibition of human NCI-H460 cells at 10 uM after 48 hrs; assay type: functional; conditions: NCI-H460, 48 h, read-out: GI; procedure, shortened: as §1
[2] = Growth inhibition of human HOP92 cells at 10 uM after 48 hrs; assay type: functional; conditions: HOP-92, 48 h, read-out: GI; procedure, shortened: as §1
MOLT-4 = experiment: Growth inhibition of human MOLT4 cells at 10 uM after 48 hrs; assay type: functional; conditions: MOLT-4, 48 h, read-out: GI; procedure, shortened: as §1
CCRF-CEM = experiment: Growth inhibition of human CCRF-CEM cells at 10 uM after 48 hrs; assay type: functional; conditions: read-out: GI; procedure, shortened: as §1
Dihydrofolate reductase = biological target: T1, Dihydrofolate reductase (Bos taurus, UniProt P00376); experiment: Inhibition of bovine liver DHFR measured for every 1 min of 10 mins
T1 sequence (P00376 whole entry): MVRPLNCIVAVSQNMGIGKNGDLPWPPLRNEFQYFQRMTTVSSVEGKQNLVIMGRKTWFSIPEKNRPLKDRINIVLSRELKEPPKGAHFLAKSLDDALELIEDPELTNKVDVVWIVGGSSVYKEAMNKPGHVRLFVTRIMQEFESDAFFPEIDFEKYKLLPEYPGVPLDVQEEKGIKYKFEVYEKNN

MDA-MB-468 = experiment: Growth inhibition of human MDA-MB-468 cells at 10 uM after 48 hrs; assay type: functional; conditions: MDA-MB-468, 48 h, read-out: GI; procedure, shortened: as §1
BT-549 = experiment: Growth inhibition of human BT549 cells at 10 uM after 48 hrs; assay type: functional; conditions: BT-549, 48 h, read-out: GI; procedure, shortened: as §1
CAKI-1 = experiment: Growth inhibition of human CAKI-1 cells at 10 uM after 48 hrs; assay type: functional; conditions: CAKI-1, 48 h, read-out: GI; procedure, shortened: as §1
786-0 = experiment: Growth inhibition of human 786-0 cells at 10 uM after 48 hrs; assay type: functional; conditions: 786-0, 48 h, read-out: GI; procedure, shortened: as §1
OVCAR-8 = experiment: Growth inhibition of human OVCAR8 cells at 10 uM after 48 hrs; assay type: functional; conditions: OVCAR-8, 48 h, read-out: GI; procedure, shortened: as §1
IGROV-1 = experiment: Growth inhibition of human IGROV1 cells at 10 uM after 48 hrs; assay type: functional; conditions: IGROV-1, 48 h, read-out: GI; procedure, shortened: as §1
UACC-62 = experiment: Growth inhibition of human UACC62 cells at 10 uM after 48 hrs; assay type: functional; conditions: UACC-62, 48 h, read-out: GI; procedure, shortened: as §2
[3] = Growth inhibition of human UACC257 cells at 10 uM after 48 hrs; assay type: functional; conditions: UACC-257, 48 h, read-out: GI; procedure, shortened: as §2
SK-MEL-2 = experiment: Growth inhibition of human SK-MEL-2 cells at 10 uM after 48 hrs; assay type: functional; conditions: SK-MEL-2, 48 h, read-out: GI; procedure, shortened: as §2
Cancer cell lines [4] = experiment: Ratio of 5-FU LC50 to compound LC50 for human breast cancer cells; assay type: functional
Procedure, shortened: (§3)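 Compounds passing the NCI single-dose primary screen were retested across the 60 human tumour cell lines (nine subpanels) over a 5-log dose range. GI50, TGI and LC50 were recorded for each cell line, with 5-fluorouracil run as the reference drug. Subpanel values for compound and 5-FU were then compared.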

Cancer cell lines [5] = experiment: Ratio of 5-FU LC50 to compound LC50 for human CNS cancer cells; assay type: functional; procedure, shortened: as §3
Melanoma cell [6] = experiment: Ratio of 5-FU LC50 to compound LC50 for human melanoma cells; assay type: functional; procedure, shortened: as §3
Leukemia cell [7] = experiment: Ratio of 5-FU LC50 to compound LC50 for human leukemia cells; assay type: functional; procedure, shortened: as §3
Cancer cell lines [8] = experiment: Ratio of 5-FU LC50 to compound LC50 for human non-small cell lung cancer cells; assay type: functional; procedure, shortened: as §3
Cancer cell lines [9] = experiment: Ratio of 5-FU TGI to compound TGI for human prostate cancer cells; assay type: functional
Cancer cell lines [10] = experiment: Ratio of 5-FU TGI to compound TGI for human breast cancer cells; assay type: functional
Cancer cell lines [11] = experiment: Ratio of 5-FU TGI to compound TGI for human ovarian cancer cells; assay type: functional
Cancer cell lines [12] = experiment: Ratio of 5-FU TGI to compound TGI for human colon cancer cells; assay type: functional
Cancer cell lines [13] = experiment: Ratio of 5-FU TGI to compound TGI for human CNS cancer cells; assay type: functional
Melanoma cell [14] = experiment: Ratio of 5-FU TGI to compound TGI for human melanoma cells; assay type: functional
Cancer cell lines [15] = experiment: Ratio of 5-FU GI50 to compound GI50 for human breast cancer cells; assay type: functional; procedure, shortened: as §3
Cancer cell lines [16] = experiment: Ratio of 5-FU GI50 to compound GI50 for human renal cancer cells; assay type: functional; procedure, shortened: as §3
Melanoma cell [17] = experiment: Ratio of 5-FU GI50 to compound GI50 for human melanoma cells; assay type: functional; procedure, shortened: as §3
Cancer cell lines [18] = experiment: Ratio of 5-FU GI50 to compound GI50 for human colon cancer cells; assay type: functional; procedure, shortened: as §3
Cancer cell lines [19] = experiment: Ratio of 5-FU GI50 to compound GI50 for human non-small cell lung cancer cells; assay type: functional; procedure, shortened: as §3
Leukemia cell [20] = experiment: Ratio of 5-FU GI50 to compound GI50 for human leukemia cells; assay type: functional; procedure, shortened: as §3
[21] = Cytotoxicity against human breast cancer cells at 10 uM after 48 hrs; assay type: functional; conditions: Cancer cell lines; procedure, shortened: as §1
[22] = Cytotoxicity against human melanoma cells at 10 uM after 48 hrs; assay type: functional; conditions: Melanoma cell; procedure, shortened: as §1
[23] = Cytotoxicity against human leukemia cells at 10 uM after 48 hrs; assay type: functional; conditions: Leukemia cell

Question: Which inhibition of growth at 10 µM (MDA-MB-435) does the source give for `COc1ccc(/C=C2\CCCC3=C(c4ccc(OC)cc4)Nc4ccccc4N=C32)cc1` here?
Answer: Its inhibition of growth at 10 µM is 86.2%.

Question: And the inhibition of growth at 10 µM (SW-620)?
Answer: The inhibition of growth at 10 µM was under 30%.

Question: What about the inhibition of growth at 10 µM (KM12) of the same compound?
Answer: Its inhibition of growth at 10 µM is 72.5%.

Question: And the inhibition of growth at 10 µM (HCT-15)?
Answer: The inhibition of growth at 10 µM was under 30%.

Question: What about the inhibition of growth at 10 µM (HT-29) of the same compound?
Answer: Its inhibition of growth at 10 µM is under 30%.

Question: What about the inhibition of growth at 10 µM (HCT-116) of the same compound?
Answer: The inhibition of growth at 10 µM was 61.9%.

Question: What about the inhibition of growth at 10 µM (COLO 205) of the same compound?
Answer: The inhibition of growth at 10 µM was under 30%.

Question: What about the inhibition of growth at 10 µM [1] of the same compound?
Answer: The inhibition of growth at 10 µM was under 30%.

Question: And the inhibition of growth at 10 µM (NCI-H522)?
Answer: The inhibition of growth at 10 µM was 93.4%.

Question: And the inhibition of growth at 10 µM (NCI-H460)?
Answer: Its inhibition of growth at 10 µM is under 30%.

Question: And the inhibition of growth at 10 µM [2]?
Answer: The inhibition of growth at 10 µM was under 30%.

Question: And the inhibition of growth at 10 µM (MOLT-4)?
Answer: The inhibition of growth at 10 µM was under 30%.

Question: What about the inhibition of growth at 10 µM (CCRF-CEM) of the same compound?
Answer: The inhibition of growth at 10 µM was under 30%.

Question: What about the IC50 (Dihydrofolate reductase) of the same compound?
Answer: The IC50 was 0.6 µM.

Question: And the inhibition of growth at 10 µM (MDA-MB-468)?
Answer: Its inhibition of growth at 10 µM is 56.4%.

Question: What about the inhibition of growth at 10 µM (BT-549) of the same compound?
Answer: The inhibition of growth at 10 µM was under 30%.

Question: What about the inhibition of growth at 10 µM (CAKI-1) of the same compound?
Answer: The inhibition of growth at 10 µM was under 30%.

Question: And the inhibition of growth at 10 µM (786-0)?
Answer: The inhibition of growth at 10 µM was under 30%.

Question: And the inhibition of growth at 10 µM (OVCAR-8)?
Answer: Its inhibition of growth at 10 µM is under 30%.

Question: What about the inhibition of growth at 10 µM (IGROV-1) of the same compound?
Answer: Its inhibition of growth at 10 µM is under 30%.

Question: And the inhibition of growth at 10 µM (UACC-62)?
Answer: The inhibition of growth at 10 µM was 32%.

Question: And the inhibition of growth at 10 µM [3]?
Answer: Its inhibition of growth at 10 µM is under 30%.

Question: What about the inhibition of growth at 10 µM (SK-MEL-2) of the same compound?
Answer: The inhibition of growth at 10 µM was under 30%.

Question: Which results are given for `COc1cc(/C=C2\CCCC3=C(c4cc(OC)c(OC)c(OC)c4)Nc4ccccc4N=C32)cc(OC)c1OC`?
Answer: inhibition of growth at 10 µM (MDA-MB-435): 96.8%; inhibition of growth at 10 µM (SW-620): 94.3%; inhibition of growth at 10 µM (HCT-15): 93.9%; inhibition of growth at 10 µM (COLO 205): 99.8%; inhibition of growth at 10 µM [2]: < 30%; inhibition of growth at 10 µM (MOLT-4): 99.4%; inhibition of growth at 10 µM (CCRF-CEM): 95.7%; IC50 (Dihydrofolate reductase): 0.09 µM; RatioLC50 (Cancer cell lines [4]): 11; RatioLC50 (Cancer cell lines [5]): 11; RatioLC50 (Melanoma cell [6]): 11; RatioLC50 (Leukemia cell [7]): 11; RatioLC50 (Cancer cell lines [8]): 11; Ratio (Cancer cell lines [9]): 11; Ratio (Cancer cell lines [10]): 11; Ratio (Cancer cell lines [11]): 11; Ratio (Cancer cell lines [12]): 11; Ratio (Cancer cell lines [13]): 11; Ratio (Melanoma cell [14]): 11; RatioGI50 (Cancer cell lines [15]): 11; RatioGI50 (Cancer cell lines [16]): 11; RatioGI50 (Melanoma cell [17]): 11; RatioGI50 (Cancer cell lines [18]): 11; RatioGI50 (Cancer cell lines [19]): 11; RatioGI50 (Leukemia cell [20]): 11; GI50 [21]: 2.9 µM; LC50 (concentration killing 50% of cells) [21]: 89.4 µM; TGI [21]: 48.2 µM; GI50 [22]: 1.7 µM; TGI [22]: 5.6 µM; CC50 ([22]; read-out: LC50 (the source's name)): 71.4 µM; GI50 [23]: 1.4 µM; LC50 [23]: > 100 µM; TGI [23]: 5 µM; inhibition of growth at 10 µM (CAKI-1): 93.5%; inhibition of growth at 10 µM (786-0): 98.2%; inhibition of growth at 10 µM (OVCAR-8): 81.4%; inhibition of growth at 10 µM [3]: 83.8%; inhibition of growth at 10 µM (SK-MEL-2): 82.1%

Source: ChEMBL document CHEMBL3112482, “Nonclassical antifolates, part 5. Benzodiazepine analogs as a new class of DHFR inhibitors: synthesis, antitumor testing and molecular modeling study” (Eur J Med Chem, 2014)
